Measured values published in ChEMBL document CHEMBL3745686 (Eur J Med Chem, 2016).
Active and inactive are the calls of the source. The calls are words filed in the database; no cut-off is given here.

Tests used:
[1] = target: T1, P2X purinoceptor 1 (Homo sapiens) (UniProt P51575); test: Agonist activity at human platelet P2X1 receptor assessed as increase in cytosolic calcium level at 1 uM by […] staining based flow cytometric analysis relative to beta,gamma-CH2-ATP
T1 sequence (whole entry): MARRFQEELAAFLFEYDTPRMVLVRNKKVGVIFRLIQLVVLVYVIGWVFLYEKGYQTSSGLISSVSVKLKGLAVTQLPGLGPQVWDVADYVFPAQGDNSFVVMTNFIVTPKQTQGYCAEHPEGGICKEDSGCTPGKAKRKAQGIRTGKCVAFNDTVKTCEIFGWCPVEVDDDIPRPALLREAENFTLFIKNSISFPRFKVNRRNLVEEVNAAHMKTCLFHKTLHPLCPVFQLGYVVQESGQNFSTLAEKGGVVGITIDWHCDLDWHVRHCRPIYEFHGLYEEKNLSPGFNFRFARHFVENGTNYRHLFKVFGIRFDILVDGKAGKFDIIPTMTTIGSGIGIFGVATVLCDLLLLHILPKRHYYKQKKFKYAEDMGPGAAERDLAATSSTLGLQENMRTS
Outline: (§1)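 Stimulus was extracellular Ca2+ uptake on 1 μM test compound (P2X1, scaled to 20 μM β,γ-CH2-ATP as 100%, selective P2Y1 inhibitor control), or 3 μM ADP (P2Y1 antagonism; omitted for agonism).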

P2Y purinoceptor 1 [2] = target: T2, P2Y purinoceptor 1 (Homo sapiens, UniProt P47900); test: Antagonist activity at human platelet P2Y1 receptor assessed as inhibition of ADP-induced increase in cytosolic calcium level by FLUO-4 staining based flow cytometric analysis; format: functional; outline: as §1
Platelet = test: Anti-aggregatory activity in human platelet rich plasma assessed as inhibition of ADP-induced platelet shape change; format: functional, cell-free
P2Y purinoceptor 1 [3] = target: T2, P2Y purinoceptor 1; test: Agonist activity at human platelet P2Y1 receptor assessed as increase in cytosolic calcium level by FLUO-4 staining based flow cytometric analysis; format: functional; outline: as §1
P2Y purinoceptor 12 [4] = target: T3, P2Y purinoceptor 12 (Homo sapiens, UniProt Q9H244); test: Agonist activity at human platelet P2Y12 receptor assessed as decrease in intra-platelet phosphorylated VASP by flow cytometric analysis
P2Y purinoceptor 12 [5] = target: T3, P2Y purinoceptor 12; test: Antagonist activity at human platelet P2Y12 receptor assessed as inhibition of ADP-mediated decrease in intra-platelet phosphorylated VASP by flow cytometric analysis
[6] = Anti-aggregatory activity in human platelet rich plasma assessed as inhibition of 20 uM ADP-induced platelet aggregation by optical aggregometric analysis; format: functional, cell-free
[7] = Anti-aggregatory activity in human platelet rich plasma assessed as inhibition of 20 uM ADP-induced platelet aggregation preincubated for 15 mins by optical aggregometric analysis; format: functional, cell-free
Plasma [8] = test: Drug level in rat plasma treated with P'1,P'4-di-(2 methylthio-5'-adenosine) P'1,P'4-dithio-P'2,P'3-chloromethylenetetraphosphate, sodium salt at 50 uM after 77 hrs by HPLC analysis; format: ADME, cell-free
Outline: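 Frozen pooled heparinised rat or human plasma, thawed and warmed 5 min at 37 °C, spiked to 50 μM final compound (from 10 mM saline stock), held at 37 °C up to 77 h; heat-denatured plasma as chemical control; aliquots quenched with MeCN, ultrafiltered, dried, redissolved in pH 8.5 phosphate/EDTA; isocratic RP-HPLC, 273 nm; metabolites confirmed by reference compounds and LCMS; peak areas internally normalised.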

[9] = Anti-aggregatory activity in human platelet rich plasma assessed as inhibition of ADP-induced platelet aggregation by optical aggregometry; format: functional, cell-free
Plasma [10] = test: Metabolic stability in rat plasma assessed as first order elimination rate constant at 50 uM measured at 1 to 4 hrs; format: ADME, cell-free
Plasma [11] = test: Metabolic stability in human plasma assessed as first order elimination rate constant at 50 uM measured at 1 to 4 hrs; format: ADME, cell-free
Plasma [12] = test: Half life in rat plasma at 50 uM measured at 1 to 4 hrs; format: ADME, cell-free
Plasma [13] = test: Half life in human plasma at 50 uM measured at 1 to 4 hrs; format: ADME, cell-free

T2 sequence (P47900 whole entry): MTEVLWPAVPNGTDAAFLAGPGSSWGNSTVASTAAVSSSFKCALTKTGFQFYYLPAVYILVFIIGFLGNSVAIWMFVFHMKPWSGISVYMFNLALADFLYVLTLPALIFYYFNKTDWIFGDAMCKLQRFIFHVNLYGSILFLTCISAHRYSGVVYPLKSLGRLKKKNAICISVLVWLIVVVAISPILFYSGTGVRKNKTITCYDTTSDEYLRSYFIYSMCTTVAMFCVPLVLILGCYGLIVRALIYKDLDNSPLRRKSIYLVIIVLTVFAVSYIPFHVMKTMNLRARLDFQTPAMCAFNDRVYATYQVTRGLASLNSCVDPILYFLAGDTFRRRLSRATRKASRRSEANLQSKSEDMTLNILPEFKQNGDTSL
T3 sequence (Q9H244 whole entry): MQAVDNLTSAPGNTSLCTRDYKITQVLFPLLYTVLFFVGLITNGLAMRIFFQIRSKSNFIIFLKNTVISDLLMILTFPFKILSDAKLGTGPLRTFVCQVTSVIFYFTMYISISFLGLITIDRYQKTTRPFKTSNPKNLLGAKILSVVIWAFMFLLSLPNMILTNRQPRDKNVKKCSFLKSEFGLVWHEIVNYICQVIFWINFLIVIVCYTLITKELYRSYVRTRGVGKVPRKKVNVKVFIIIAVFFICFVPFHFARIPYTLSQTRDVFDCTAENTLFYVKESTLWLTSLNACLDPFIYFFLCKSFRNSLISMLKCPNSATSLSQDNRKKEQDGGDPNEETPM

Activity [1] | IC50 (P2Y purinoceptor 1 [2]) | Activity (P2Y purinoceptor 1 [3]) | Activity (P2Y purinoceptor 12 [4]) | IC50 (P2Y purinoceptor 12 [5]) | IC50 [6] | IC50 [7] | SMILES | inhibition (Platelet) | Drug metabolism (Plasma [8]) | IC50 [9] | Kel (Plasma [10]) | Kel (Plasma [11]) | t1/2 (Plasma [12]) | t1/2 (Plasma [13])
3.3% | 1.02 µM | inactive | inactive | 1.12 µM | – | – | CSc1nc(N)c2ncn([C@@H]3O[C@H](COP(=O)(S)OP(=O)(O)C(Cl)(Cl)P(=O)(O)OP(=O)(S)OC[C@H]4O[C@@H](n5cnc6c(N)nc(SC)nc65)[C@H](O)[C@@H]4O)[C@@H](O)[C@H]3O)c2n1 (mixture of isomers) | Active | – | – | – | – | – | –
31% | 6.3 µM | inactive | inactive | 1.02 µM | – | – | CCCSc1nc(N)c2ncn([C@@H]3O[C@H](COP(=O)(S)OP(=O)(O)C(Cl)P(=O)(O)OP(=O)(S)OC[C@H]4O[C@@H](n5cnc6c(N)nc(SCCC)nc65)[C@H](O)[C@@H]4O)[C@@H](O)[C@H]3O)c2n1 (mixture of isomers) | Active | – | – | – | – | – | –
1.8% | 2.24 µM | inactive | inactive | 0.34 µM | 6.22 µM | 4.52 µM | Nc1nc(Br)nc2c1ncn2[C@@H]1O[C@H](COP(=O)(S)OP(=O)(O)C(Cl)P(=O)(O)OP(=O)(S)OC[C@H]2O[C@@H](n3cnc4c(N)nc(Br)nc43)[C@H](O)[C@@H]2O)[C@@H](O)[C@H]1O (mixture of isomers) | Active | – | – | – | – | – | –
– | 2.25 µM | – | – | – | – | – | CNc1ncnc2c1ncn2[C@H]1C[C@H](OP(=O)(O)O)[C@@H](COP(=O)(O)O)O1 | – | – | – | – | – | – | –
-0.01% | 8.8 µM | inactive | inactive | 156 µM | – | – | CCCNc1ncnc2c1ncn2[C@@H]1O[C@H](COP(=O)(S)OP(=O)(O)C(Cl)P(=O)(O)OP(=O)(S)OC[C@H]2O[C@@H](n3cnc4c(NCCC)ncnc43)[C@H](O)[C@@H]2O)[C@@H](O)[C@H]1O (mixture of isomers) | Active | – | – | – | – | – | –
3% | 0.16 µM | inactive | inactive | 2.4 µM | – | – | CSc1nc(N)c2ncn([C@@H]3O[C@H](COP(=O)(S)OP(=O)(O)OP(=O)(O)OP(=O)(S)OC[C@H]4O[C@@H](n5cnc6c(N)nc(SC)nc65)[C@H](O)[C@@H]4O)[C@@H](O)[C@H]3O)c2n1 (mixture of isomers) | Active | – | – | – | – | – | –
– | – | – | – | – | – | – | CSc1nc(N)c2ncn([C@@H]3O[C@H](COP(O)(O)=S)[C@@H](O)[C@H]3O)c2n1 | – | metabolite_detected | – | – | – | – | –
0.07% | 7.37 µM | inactive | inactive | 9.3 µM | – | – | Nc1nc(Cl)nc2c1ncn2[C@@H]1O[C@H](COP(=O)(S)OP(=O)(O)C(Cl)P(=O)(O)OP(=O)(S)OC[C@H]2O[C@@H](n3cnc4c(N)nc(Cl)nc43)[C@H](O)[C@@H]2O)[C@@H](O)[C@H]1O (mixture of isomers) | Active | – | – | – | – | – | –
4.7% | 5.2 µM | inactive | inactive | 0.21 µM | – | – | Nc1nc(SCCC(F)(F)F)nc2c1ncn2[C@@H]1O[C@H](COP(=O)(S)OP(=O)(O)C(Cl)P(=O)(O)OP(=O)(S)OC[C@H]2O[C@@H](n3cnc4c(N)nc(SCCC(F)(F)F)nc43)[C@H](O)[C@@H]2O)[C@@H](O)[C@H]1O (mixture of isomers) | Active | – | – | – | – | – | –
– | – | – | – | – | – | – | CSc1nc(N)c2ncn([C@@H]3O[C@H](COP(=O)([S-])OP(=O)([O-])C(Cl)P(=O)([O-])OP(=O)([S-])OC[C@H]4O[C@@H](n5cnc6c(N)nc(SC)nc65)[C@H](O)[C@@H]4O)[C@@H](O)[C@H]3O)c2n1.[Na+].[Na+].[Na+].[Na+] (single isomer, unassigned; diastereomer 2) | – | – | 0.083 µM | 0.137 h⁻¹ | 0.0171 h⁻¹ | 5.06 h | 40.6 h
0.69% | 2.65 µM | inactive | inactive | 1.35 µM | – | – | Nc1nc(I)nc2c1ncn2[C@@H]1O[C@H](COP(=O)(S)OP(=O)(O)C(Cl)P(=O)(O)OP(=O)(S)OC[C@H]2O[C@@H](n3cnc4c(N)nc(I)nc43)[C@H](O)[C@@H]2O)[C@@H](O)[C@H]1O (mixture of isomers) | Active | – | – | – | – | – | –
– | – | – | – | – | – | – | CSc1nc(N)c2ncn([C@@H]3O[C@H](COP(=O)([S-])OP(=O)([O-])C(Cl)P(=O)([O-])OP(=O)([S-])OC[C@H]4O[C@@H](n5cnc6c(N)nc(SC)nc65)[C@H](O)[C@@H]4O)[C@@H](O)[C@H]3O)c2n1.[Na+].[Na+].[Na+].[Na+] (single isomer, unassigned; diastereomer 4) | – | – | 0.11 µM | 0.508 h⁻¹ | 0.0424 h⁻¹ | 1.37 h | 16.4 h
0.31% | 1.97 µM | inactive | inactive | > 200 µM | – | – | CNc1ncnc2c1ncn2[C@@H]1O[C@H](COP(=O)(S)OP(=O)(O)C(Cl)P(=O)(O)OP(=O)(S)OC[C@H]2O[C@@H](n3cnc4c(NC)ncnc43)[C@H](O)[C@@H]2O)[C@@H](O)[C@H]1O (mixture of isomers) | Active | – | – | – | – | – | –
– | – | – | – | – | – | – | CSc1nc(N)c2ncn([C@@H]3O[C@H](COP(=O)([S-])OP(=O)([O-])C(Cl)P(=O)([O-])OP(=O)([S-])OC[C@H]4O[C@@H](n5cnc6c(N)nc(SC)nc65)[C@H](O)[C@@H]4O)[C@@H](O)[C@H]3O)c2n1.[Na+].[Na+].[Na+].[Na+] (single isomer, unassigned; diastereomer 1) | – | – | 0.076 µM | 0.0069 h⁻¹ | 0.00976 h⁻¹ | 100.5 h | 71 h
92% | 0.36 µM | inactive | inactive | 0.73 µM | – | – | CNc1nc(SC)nc2c1ncn2[C@@H]1O[C@H](COP(=O)(S)OP(=O)(O)C(Cl)P(=O)(O)OP(=O)(S)OC[C@H]2O[C@@H](n3cnc4c(NC)nc(SC)nc43)[C@H](O)[C@@H]2O)[C@@H](O)[C@H]1O (some centres not stated) | Active | – | – | – | – | – | –
– | – | – | – | – | – | – | CSc1nc(N)c2ncn([C@@H]3O[C@H](COP(=O)([S-])OP(=O)([O-])C(Cl)P(=O)([O-])OP(=O)([S-])OC[C@H]4O[C@@H](n5cnc6c(N)nc(SC)nc65)[C@H](O)[C@@H]4O)[C@@H](O)[C@H]3O)c2n1.[Na+].[Na+].[Na+].[Na+] (single isomer, unassigned; diastereomer 3) | – | – | 0.064 µM | 0.128 h⁻¹ | 0.0217 h⁻¹ | 5.4 h | 31.9 h
– | 10.2 µM | – | – | – | – | – | Nc1ncnc2c1ncn2[C@@H]1O[C@H](COP(=O)(S)OP(=O)(O)C(Cl)P(=O)(O)OP(=O)(S)OC[C@H]2O[C@@H](n3cnc4c(N)ncnc43)[C@H](O)[C@@H]2O)[C@@H](O)[C@H]1O (mixture of isomers) | – | – | – | – | – | – | –
48% | 4.9 µM | inactive | inactive | 1.4 µM | – | – | CSc1nc(N)c2ncn([C@@H]3O[C@H](COP(=O)(O)OP(=O)(O)OP(=O)(O)OP(=O)(O)OC[C@H]4O[C@@H](n5cnc6c(N)nc(SC)nc65)[C@H](O)[C@@H]4O)[C@@H](O)[C@H]3O)c2n1 | Active | – | – | – | – | – | –
– | 29 µM | inactive | inactive | 0.31 µM | – | – | CSc1nc(N)c2ncn([C@@H]3O[C@H](COP(=O)(O)OP(=O)(O)C(Cl)P(=O)(O)OP(=O)(O)OC[C@H]4O[C@@H](n5cnc6c(N)nc(SC)nc65)[C@H](O)[C@@H]4O)[C@@H](O)[C@H]3O)c2n1 (some centres not stated) | Active | – | – | – | – | – | –
4.7% | 4.21 µM | inactive | inactive | 3.1 µM | – | – | CCCCCSc1nc(N)c2ncn([C@@H]3O[C@H](COP(=O)(S)OP(=O)(O)C(Cl)P(=O)(O)OP(=O)(S)OC[C@H]4O[C@@H](n5cnc6c(N)nc(SCCCCC)nc65)[C@H](O)[C@@H]4O)[C@@H](O)[C@H]3O)c2n1 (mixture of isomers) | Active | – | – | – | – | – | –
